Experiment: Toxicity liver stage against HepG2, at 10uM
Type: cell-based
Parameters: test concentration 10 uM, cell line HepG2-A16-CD81EGFP
Conditions: human, HepG2-A16-CD81EGFP cells; read-out: INHIBITION
Procedure, shortened: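 Uninfected HepG2-A16-CD81EGFP cells, 3 × 10^3 per well, 1536-well, plated on prespotted compound at 10 μM final, parasite-free screening media added to match infected plates; puromycin 10 μM positive, DMSO 0.5% negative; run in parallel with 48 h PbLuc assay at 37 °C, 5% CO2; viability by CellTiter-Glo luminescence, normalized to controls.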

Row | SMILES | cytotoxicity at 10 µM [%]
1 | O=C1CSC(c2ccc3c(c2)OCO3)c2cnn(C3CCCCC3)c2N1 (stereo not given) | -6.06
2 | COc1ccc(CN2CCOC[C@H]2c2nc(-c3ccncc3)c[nH]2)cc1 | -0.588
3 | CN(C)CCCNC(=O)c1nc(Cc2c(Cl)cccc2Cl)no1 | -0.31
4 | CN(C)S(=O)(=O)N1CCC(c2nnc(C(F)(F)F)o2)CC1 | 3.79
5 | O=C(CN1C(=O)CCC1=O)N1CCC(S(=O)(=O)Cc2ccco2)CC1 | 3.79
6 | CCOCC(=O)NCC1Cn2nnc(-c3cccc(F)c3)c2CO1 (stereo not given) | -1.29
7 | O=C(NCC1CC1)C1=NOC2(CCN(Cc3ccsc3)C2)C1 (stereo not given) | 1.47
8 | Cn1cc(CN2CC[C@H]3OCC[C@@H](C(=O)Nc4cnccn4)[C@@H]3C2)cn1 | 4.12
9 | Cc1ccc(S(=O)(=O)NC2CNC(=O)C2)cc1C (stereo not given) | -21.1
10 | COc1ccc(C)cc1NC(=O)Nc1cnc(N2CCN(C)CC2)nc1 | 5.06
11 | O=C1CCSCC(C(=O)N2CCCC2)N1 (stereo not given) | -9.83
12 | O=C1CCSCC(C(=O)N2CCN(C3CCCCC3)CC2)N1 (stereo not given) | -18.7
13 | O=C(c1ccsc1)N1CCc2c(CNc3ncccn3)n[nH]c2C1 | -16.7
14 | CC(C)C(NC(=O)c1cnc(N2CCOCC2)nc1)c1cccs1 (stereo not given) | 9.71
15 | COCCN1CCN(c2nc(O)cc(Cc3ccccc3F)n2)CC1 | -4.52
16 | c1cc(-c2cnc(C3CCNCC3)cn2)n[nH]1 | -2.78
17 | Cc1nccn1CCC1CCN(C(C)C)CC1 | -20.7
18 | Cn1c(CN2CCOC(CCc3ccncn3)C2)nc2ccccc21 (stereo not given) | -4.42
19 | c1cc(-c2nnc(C3CCCN(CC4CCCCC4)C3)o2)ccn1 (stereo not given) | -12.1
20 | Cc1nn(C)cc1CN1CCc2c(nc(-c3ccccn3)[nH]c2=O)C1 | -32.1
21 | Cc1cc(C)cc(-c2cccc(CC3(C(=O)O)CCOCC3)c2)c1 | -4.04
22 | Cc1noc(C)c1CN1CCCCC1c1nc(-c2ccccc2)no1 (stereo not given) | -44

Row | SMILES | cytotoxicity at 10 µM [%]
23 | Cc1ccc(-c2nc(CC(=O)NCC3CCCN(C(C)C)C3)cs2)o1 (stereo not given) | -53.2
24 | Cc1cc(C)n2cc(CN3CCC(N4CCN(C)C4=O)CC3)nc2n1 | 3.66
25 | NC(=O)CSCC(=O)NC1(c2cccc(Cl)c2)CC1 | -16.4
26 | Cc1cc(C)n(CC2CCCN2Cc2cccc(C#N)c2)n1 (stereo not given) | 11.2
27 | N#CC1(NC(=O)COc2cc(Cl)cc(Cl)c2)CCSC1 (stereo not given) | 7.95
28 | O=C(Nc1cc(C(F)(F)F)c[nH]c1=O)C1CCCN1 (stereo not given) | -7.33
29 | COC(=O)CC1CCCCN1CC(=O)NCCc1ccc(F)cc1 (stereo not given) | -8.61
30 | Cc1cc(C)n(CCCNC(=O)NCc2c(C)cc(C)[nH]c2=O)n1 | -1.12
31 | COc1ccc(OCc2nc3cc4c(cc3c(=O)o2)OCCCO4)cc1 | 5.73
32 | Cc1cc(CNCC2CCCN(C(=O)OC(C)(C)C)C2)no1 (stereo not given) | 6.22
33 | CC(C)c1noc(CCCC(=O)N2CCN(C)CC2c2ccccc2)n1 (stereo not given) | -2.89
34 | Cc1ccnc(C(NC(=O)c2oc(C)nc2C)C2CC2)n1 (stereo not given) | -0.392
35 | Cc1nn(C)c(C)c1OCC(=O)NCc1cccc(C(=O)O)c1 | -3.83
36 | O=c1oc(-c2ccccc2)nn1CN1CCC(N2CCCCC2)CC1 | 6.64
37 | CCN(Cc1ccccc1)C(=O)CN1CCCCC1Cn1cncn1 (stereo not given) | 7.15
38 | COCC(=O)N1CCN(Cc2csc(-c3ncccn3)n2)CC1 | -11.3
39 | Cc1ccc(C(=O)N(C)Cc2ccc(Br)o2)c(=O)[nH]1 | 8.6
40 | Cc1ccc(NC(=O)CNc2ccccc2C(N)=O)c(C)c1 | 1.15
41 | CC(CN1CCCC1=O)NC(=O)c1cc(Cl)c2c(c1)OCO2 (stereo not given) | -10.4
42 | CC(C)c1cnc(CN(C)C2CCN(CCS(C)(=O)=O)C2)o1 (stereo not given) | 0.528
43 | O=C(c1ccc(=O)[nH]n1)N1CCc2ccccc21 | 37.9
44 | COc1c(C(=O)N2CCOC(c3cccs3)C2)c(C)nn1C (stereo not given) | -0.43

Row | SMILES | cytotoxicity at 10 µM [%]
45 | CCN(c1cccc(F)c1)S(=O)(=O)c1cc(C(=O)O)cc2c1CCC2 | 10.5
46 | CC(Cc1ccco1)NC(=O)CCn1cccn1 (stereo not given) | -6.19
47 | Cc1cccc(C2CCCCN2C(=O)CCCS(C)(=O)=O)c1C (stereo not given) | 4.96
48 | CC(CNC(=O)C1(c2ccc(F)cc2)CC1)CN1CCCC1=O (stereo not given) | -8.26
49 | Cc1cc(N2CCC(NC(=O)CCc3ccco3)CC2)nc(C)n1 | -14.3
50 | CC(CC#N)N(C)Cc1ccccc1Cl (stereo not given) | -8.67
51 | CC(C)OCCC(=O)Nc1cc(C(=O)N(C)C(C)C)ccc1Cl | -3.79
52 | CC(=O)N(Cc1ccc(NCc2cnn(C(C)(C)C)c2)cc1)C(C)C | -3.44
53 | CCc1cnccc1C(=O)NC1CCN(C(=O)C2CCCCC2)CC1 | 3.51
54 | Cc1nnc(CN2CCCC2c2ccc(C(C)(C)C)cc2)o1 (stereo not given) | -8.48
55 | Cc1cccc2c1C(=O)NC1(CCOCC1)N2 | -42.3
56 | COCC(=O)NC1(c2cccc(C(F)(F)F)c2)CCC1 | -50
57 | COC(C)(C)CC(C)NC(=O)NC1CCN(Cc2ccccn2)CC1 (stereo not given) | 4.83
58 | CCc1nnsc1C(=O)N(C)Cc1ccc(Br)o1 | -48.8
59 | CCS(=O)(=O)NCCCNC(=O)N(C)C(C)c1ccccn1 (stereo not given) | 7.31
60 | Cc1noc(Cl)c1CCC(=O)N1CCCCC1Cn1cccn1 (stereo not given) | -12.6
61 | CCN(CC)C(=O)Cn1cc(C(=O)NCCc2nc(C)c(C)s2)nn1 | 2.22
62 | OCC1CCCCN1CCn1ccnc1-c1nc2ccccc2[nH]1 (stereo not given) | 8.89
63 | CN(Cc1ccc(-n2cccn2)cc1)Cc1ncc[nH]1 | 1.79
64 | Cc1cccc2sc(NC(=O)CN3CCCC4(CC3)CNC(=O)O4)nc12 (stereo not given) | -4.26
65 | c1cc2c(cc1-c1noc3c1CN(C1CCC1)CC3)OCO2 | -18.4
66 | Fc1ccc(CC2CCN(Cc3nccs3)CC2)cc1 | -2.87

Row | SMILES | cytotoxicity at 10 µM [%]
67 | CCc1cc(C(C)Nc2nc(-c3cccnc3)nc3c2CNC3)on1 (stereo not given) | 16.9
68 | Cc1c[nH]c(CN2CCCCC2CCN(C)C)c(C)c1=O (stereo not given) | -2.97
69 | CC[C@@H](c1ccccc1)n1c(CCN)n[nH]c1=O | 5.33
70 | CN(CCCc1cnn(C)c1)C(=O)C1CCN(C(=O)C2CCC2)CC1 | -11.6
71 | O=C(O)[C@@]12CN(c3cnccn3)C[C@@H]1CN(C1CCCC1)C2 | -10.3
72 | CN(Cc1cccnc1)c1nccc(N2CCN[C@H]3CS(=O)(=O)C[C@H]32)n1 | 5.82
73 | C[C@@H]1CN(S(=O)(=O)N2CCCC2)CC[C@@]1(O)C1CCOCC1 | 4.49
74 | CN(CCO)Cc1nnc(C2CCN(C(=O)C3CCOCC3)CC2)n1C | 2.01
75 | O=C1[C@@H]2CN(c3ncccc3Cl)C[C@]2(C(=O)O)CN1CC1CC1 | 1.04
76 | O=C(Cn1nnc(-c2ccc(F)cc2)n1)N1CCOCC(O)C1 (stereo not given) | 10.9
77 | CC(C)=CCN1CCC2(CC1)CC(=O)N(Cc1cc(F)cc(F)c1)C2 | 0.308
78 | CC(=O)N[C@H]1CCN(c2nc(C)nc3c2c(C)nn3C)C1 | 4.61
79 | O=C1NCCCc2[nH]c(-c3nc(C4CC4)no3)nc21 | -5.74
80 | CC(C)CC(O)C1CCN(Cc2cnc(-c3cccs3)nc2)CC1 (stereo not given) | -3.18
81 | CN1CCc2[nH]cnc2C12CCN(Cc1ccc(S(C)(=O)=O)cc1)CC2 | -3.72
82 | CC(C)c1cc(C(=O)N2C[C@@H](C)[C@](O)(C3CC3)C2)[nH]n1 | 16.3
83 | CNc1cc(C)nc(N2C[C@@H](C(=O)O)[C@H](C3CC3)C2)n1 | -0.147
84 | COc1ncc(-c2c(C#N)c(N)nc3c2CCc2[nH]ccc2-3)cn1 | 6.47
85 | Cn1nc(C2CN(C(=O)c3cscn3)C2)c2nccnc21 | 2.21
86 | Cc1nccc(CN2CC[C@H](Oc3cccc(F)c3)[C@@](C)(O)C2)n1 | 2.84
87 | COc1c(C2CCCN2C(=O)c2cscn2)c(C)nn1C (stereo not given) | 5.77
88 | COCCc1noc(CN2CCCC2Cn2cccn2)n1 (stereo not given) | -0.206

Row | SMILES | cytotoxicity at 10 µM [%]
89 | COc1ccc(-n2ccc(C(=O)NCCN3CCC(C)CC3)n2)cc1 | -6.48
90 | Cc1cc(C[S+]([O-])CC(=O)NCc2ccccc2)no1 (stereo not given) | -2.13
91 | Cc1nc(C)n(CC2CCCCN2Cc2nc3ccccc3o2)n1 (stereo not given) | -6.8
92 | Cc1cc(NC(=O)CN2CCCC2Cn2nc(C)nc2C)n(C)n1 (stereo not given) | -2.49
93 | CCCNC(=O)C(C)N1CCC(C(=O)Nc2cnn(CC)c2)CC1 (stereo not given) | -5.36
94 | c1sc(C2CCCCC2)nc1CN1CCn2c(nnc2C2CC2)C1 | -6.61
95 | CN(C)c1ccc(C(=O)NCCCNc2ccc(C(F)(F)F)cn2)cc1 | -7.66
96 | COCCCC(=O)NS(=O)(=O)c1ccc2c(c1)OCCCO2 | -2.77
97 | Cc1nccn1C1CCCN(C(=O)c2ccc3c(c2)nnn3C)C1 (stereo not given) | -7.89
98 | Cc1nnc(NCc2cccnc2N(C)C)c(C#N)c1C | -4.94
99 | Cc1ncc2c(n1)CCN(Cc1nc3ccccc3o1)C2 | 1.66
100 | Cc1cnn(CC2CCCN2c2nn3cc(C)nc3s2)c1 (stereo not given) | -2.84
101 | Cc1ccc(OCCCNC(=O)NC(C)c2nncn2C)cc1 (stereo not given) | -3.83
102 | Cc1cc(-c2cnn(CCNC(=O)c3cccnc3)c2C2CC2)on1 | 0.565
103 | c1ccc(NCc2cn3c(n2)CN(Cc2cccnc2)CC3)nc1 | 1.52
104 | O=C(CCC1CCCC1)NCCn1nc(C2CCNC2)c2cccnc21 (stereo not given) | -2.83
105 | O=C(N1CCOCC1)[C@@]12CCO[C@@H]1CCN(C1CCOCC1)C2 | 5.83
106 | CC(C)N1CCO[C@H]2CN(C(=O)c3ccoc3)C[C@H]21 | -0.207
107 | CC(C)N(C)Cc1ncn2c1CN(S(=O)(=O)c1cccs1)CCC2 | 3.62
108 | O=C(c1ccccn1)N1Cc2nccn2CC(CN2CCOCC2)C1 (stereo not given) | 2.16
109 | COc1ccc(F)c(-c2ncccc2C(=O)N2C[C@@H]3CC[C@H]2C3)c1 | -6.12
110 | COCCN1C(=O)[C@@H]2CC[C@H]1CN(S(=O)(=O)c1ccc(C#N)cc1)C2 | -2.59
